Measurements reported in ChEMBL document CHEMBL4251594, “Design and synthesis of sulfonamidophenylethylureas as novel cardiac myosin activator” (Eur J Med Chem, 2018).

How the values were obtained:
Bos taurus = species: Bos taurus; assay: Activation of actin-stimulated bovine cardiac myosin S1 fragment ATPase activity in sarcomere at 10 uM after 10 mins by spectrophotometric analysis relative to control
Rattus norvegicus [1] = assay: Positive inotropic activity in Sprague-Dawley rat heart assessed as increase in ejection fraction at 2 to 16 ug/kg/min infused for 3 mins by echocardiographic analysis; assay type: functional
Procedure, shortened: (§1)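 Seven-week-old male Sprague-Dawley rats; dosing via internal jugular vein central line, infused at 0, 2, 4, 8 and 16 µg/kg/min for 3 minutes from a 40 µg/mL final solution (concentration checked by HPLC against three standards). M-mode echocardiography at baseline and 16 µg/kg/min with a 25 MHz transducer; percent rise in LV fractional shortening and ejection fraction.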

Oryctolagus cuniculus = species: Oryctolagus cuniculus; assay: Activation of actin-stimulated rabbit skeletal muscle myosin S1 fragment ATPase activity at 100 uM after 10 mins by spectrophotometric analysis relative to control
Cardiac muscle cell [2] = assay: Positive inotropic activity in Sprague-Dawley rat ventricular myocytes assessed as change in ventricular cell contractility by measuring cell shortening at 5 uM; assay type: functional
Gallus gallus = species: Gallus gallus; assay: Activation of actin-stimulated chicken gizzard smooth muscle myosin S1 fragment ATPase activity at 100 uM after 10 mins by spectrophotometric analysis relative to control
Rattus norvegicus [3] = assay: Positive inotropic activity in Sprague-Dawley rat heart assessed as increase in left ventricle fractional shortening at 2 to 16 ug/kg/min infused for 3 mins by echocardiographic analysis; assay type: functional; procedure, shortened: as §1
[4] = Aqueous solubility of the compound in water; assay type: physicochemical; conditions: buffer
Cardiac muscle cell [5] = assay: Positive inotropic activity in Sprague-Dawley rat ventricular myocytes assessed as change in ventricular cell contractility by measuring cell shortening at 1 uM; assay type: functional

Row | Activity (Bos taurus) | Compound | also measured
1 | 91.6% | CN(C)S(=O)(=O)c1ccc(CCNC(=O)NCCCc2ccccc2)cc1 | Activity (Rattus norvegicus [1]): 11.55%; Activity (Oryctolagus cuniculus): -3.8%; Activity (Cardiac muscle cell [2]): 47.9%; Activity (Gallus gallus): -1.9%; Activity (Rattus norvegicus [3]): 17.62%
2 | 38.8% | COc1ccc(CNC(=O)NCCCc2ccccc2)cc1OC | –
3 | 40.6% | O=C(NCCCc1ccccc1)NCCc1ccc(C(=O)O)cc1 | –
4 | 31% | O=C(NCCCc1ccccc1)NCCc1ccc(Cl)cc1 | –
5 | 69% | CN(CCCc1ccccc1)C(=O)N(C)CCc1ccc(S(=O)(=O)N(C)C)cc1 | Activity (Rattus norvegicus [1]): 0.27%; Activity (Rattus norvegicus [3]): 0.46%
6 | 39.6% | NS(=O)(=O)c1ccc(CNC(=O)NCCCc2ccccc2)cc1 | –
7 | 20.8% | CN(C)S(=O)(=O)c1ccc(CCCNC(=O)NCc2ccccc2)cc1 | –
8 | 37.9% | NS(=O)(=O)c1ccc(CCNC(=O)NCCCc2ccc(Cl)cc2)cc1 | –
9 | 122% | COc1ccc(CCNC(=O)NCCCc2ccccc2)cc1OC | Activity (Rattus norvegicus [1]): 15.87%; Activity (Oryctolagus cuniculus): -2.4%; Activity (Cardiac muscle cell [2]): 22.2%; Activity (Gallus gallus): 4.3%; Activity (Rattus norvegicus [3]): 23.97%
10 | 31.8% | NS(=O)(=O)c1ccc(NC(=O)NCCCc2ccccc2)cc1 | –
11 | 56.2% | O=C(NCCCc1ccccc1)NCCc1ccc([N+](=O)[O-])cc1 | –
12 | 20.6% | CN(C)S(=O)(=O)c1ccc(CCNC(=O)NCCCc2ccc(F)cc2)cc1 | –
13 | 65.4% | O=C(NCCCc1ccccc1)NCCc1ccccc1F | Activity (Rattus norvegicus [1]): 8.76%; Activity (Rattus norvegicus [3]): 12.52%
14 | 39.5% | CCN(CCc1ccc(S(=O)(=O)N(C)C)cc1)C(=O)NCCCc1ccccc1 | –
15 | 38.6% | O=C(NCCCc1ccccc1)NCCc1ccc(F)cc1 | –
16 | 85.1% | CN(C)S(=O)(=O)c1ccc(C2CCN(C(=O)NCCCc3ccccc3)CC2)cc1 | –
17 | 38.1% | CC(C)N(CCc1ccc(S(=O)(=O)N(C)C)cc1)C(=O)NCCCc1ccccc1 | –
18 | 9.5% | O=C(NCCCc1ccc(F)cc1)NCc1ccccc1 | –
19 | 36.6% | NS(=O)(=O)c1ccc(CCNC(=O)NCCCCc2ccccc2)cc1 | –
20 | 40.6% | CC(C)N(CCc1ccc(S(=O)(=O)N(C)C)cc1)C(=O)N(C)CCCc1ccccc1 | –
21 | 58% | COC(=O)N1CCN(Cc2cccc(NC(=O)Nc3ccc(C)nc3)c2F)CC1 [OMECAMTIV MECARBIL] | Activity (Rattus norvegicus [1]): 13.35%; Activity (Oryctolagus cuniculus): 2.8%; Activity (Gallus gallus): -5.5%; Activity (Rattus norvegicus [3]): 20.32%; Activity (Cardiac muscle cell [5]): 33.8%
22 | 55.2% | Nc1ccc(CCNC(=O)NCCCc2ccccc2)cc1 | Activity (Rattus norvegicus [1]): 4.16%; Activity (Rattus norvegicus [3]): 6.37%
23 | 37.3% | O=C(NCCCc1ccccc1)NCCc1ccc(Cl)cc1Cl | –

The remaining lines, values behind:

Row | Compound | Activity (Bos taurus) | also measured
24 | NS(=O)(=O)c1ccc(CCNC(=O)NCCCc2ccc(F)cc2)cc1 | 19.1% | –
25 | NS(=O)(=O)c1ccc(CCNC(=O)NCCCc2ccccc2)cc1 | 41.9% | Activity (Rattus norvegicus [1]): 7.23%; Activity (Rattus norvegicus [3]): 11.24%
26 | CN(CCc1ccc(S(=O)(=O)N(C)C)cc1)C(=O)NCCCc1ccccc1 | 52.3% | Activity (Rattus norvegicus [1]): 24.19%; Activity (Rattus norvegicus [3]): 38.96%
27 | Cc1ccc2c(c1)C(=O)[C@]1(O)CCN(c3ccccc3)C1=N2 | – | Activity (Oryctolagus cuniculus): -50.7%; Activity (Gallus gallus): -35.7%
28 | COc1ccc(CCCNC(=O)NCCc2ccc(OC)c(OC)c2)cc1 | 38.4% | –
29 | COc1ccc(CNC(=O)NCCCc2ccccc2)cc1 | 25.4% | –
30 | COc1ccccc1CCNC(=O)NCCCc1ccccc1 | 95.1% | Activity (Rattus norvegicus [1]): 13.58%; Activity (Oryctolagus cuniculus): 3.5%; Activity (Cardiac muscle cell [2]): 19.7%; Activity (Gallus gallus): 5.3%; Activity (Rattus norvegicus [3]): 20.47%
31 | CN(C)S(=O)(=O)c1ccc(CNC(=O)N2CCC(c3ccccc3)CC2)cc1 | 27.6% | –
32 | CN(C)S(=O)(=O)c1ccc(CNC(=O)NCCCc2ccccc2)cc1 | 34.5% | –
33 | CN(C)S(=O)(=O)c1ccc(C2CCN(C(=O)NCCc3ccccc3)CC2)cc1 | 32.6% | –
34 | CN(C)S(=O)(=O)c1ccc(C2CCN(C(=O)NCc3ccccc3)CC2)cc1 | 36.9% | –
35 | CN(C)S(=O)(=O)c1ccc(CCNC(=O)N2CCC(c3ccccc3)CC2)cc1 | 40.7% | –
36 | COc1ccc(S(N)(=O)=O)c(CCNC(=O)NCCCc2ccccc2)c1 | 29.4% | –
37 | CCN(CCCc1ccccc1)C(=O)N(CC)CCc1ccc(S(=O)(=O)N(C)C)cc1 | 30.3% | –
38 | COc1ccc(CCCNC(=O)NCc2ccccc2)cc1 | 30.5% | –
39 | O=C(NCCCc1ccccc1)NCc1ccccc1 | 53.3% | Activity (Rattus norvegicus [1]): 18.27%; Activity (Oryctolagus cuniculus): 1.4%; Activity (Cardiac muscle cell [2]): 25.3%; Activity (Gallus gallus): -3.7%; Activity (Rattus norvegicus [3]): 30.04%
40 | COc1cccc(CCNC(=O)NCCCc2ccccc2)c1 | 35% | –
41 | CN(C)c1ccc(CCNC(=O)NCCCc2ccccc2)cc1 | 45.3% | –
42 | COc1ccc(CCNC(=O)NCCCCc2ccccc2)cc1OC | 32.5% | –
43 | O=C(NCCCc1ccccc1)NCCc1ccccc1 | 51.1% | Activity (Rattus norvegicus [1]): 12.15%; Activity (Oryctolagus cuniculus): -2.1%; Activity (Cardiac muscle cell [2]): 20.8%; Activity (Gallus gallus): -4.7%; Activity (Rattus norvegicus [3]): 18.9%
44 | COc1ccc(CCNC(=O)NCCCc2ccccc2)cc1 | 40% | –
45 | CC(C)c1ccc(CCNC(=O)NCCCc2ccccc2)cc1 | 33.3% | –
46 | Cc1ccc(CCNC(=O)NCCCc2ccccc2)cc1 | 73.8% | solubility [4]: Insoluble
47 | COc1ccc(CCCNC(=O)NCCc2ccc(S(N)(=O)=O)cc2)cc1 | 34.8% | –
48 | CN(CCCc1ccccc1)C(=O)NCCc1ccc(S(=O)(=O)N(C)C)cc1 | 47.6% | Activity (Rattus norvegicus [1]): 15.47%; Activity (Rattus norvegicus [3]): 23.19%
